In ChEMBL document CHEMBL3046733, “Comparative toxicity of selected organophosphate insecticides against resistant and susceptible clones of the greenbug, Schizaphis graminum (Homoptera: aphididae)” (J Agric Food Chem, 2000):
≈ marks a conversion by molar mass, not a printed value.

Legend:
Schizaphis graminum [1] = assay: Resistance index, ratio of LC50 for organophosphate-resistant clone of Schizaphis graminum OR2 adult or last-instar nymphs to LC50 for organophosphate-susceptible clone of Schizaphis graminum OSS adult or last-instar nymphs; type: functional; parameters: reference not given here
Schizaphis graminum [2] = assay: Resistance index, ratio of LC50 for organophosphate-resistant clone of Schizaphis graminum OR1 adult or last-instar nymphs to LC50 for organophosphate-susceptible clone of Schizaphis graminum OSS adult or last-instar nymphs; type: functional; parameters: reference not given here
Schizaphis graminum [3] = assay: Insecticidal activity against organophosphate-resistant clone of Schizaphis graminum OR2 adult or last-instar nymphs assessed as insect mortality after 8 hr; type: functional; settings: OR2, 8 h
Schizaphis graminum [4] = assay: Insecticidal activity against organophosphate-resistant clone of Schizaphis graminum OR1 adult or last-instar nymphs assessed as insect mortality after 8 hr; type: functional; settings: OR1, 8 h
Schizaphis graminum [5] = assay: Insecticidal activity against organophosphate-susceptible clone of Schizaphis graminum OSS adult or last-instar nymphs assessed as insect mortality after 8 hr; type: functional
[6] = biological target: Acetylcholinesterase (Schizaphis graminum) (UniProt Q9BMJ1); assay: Resistance index, ratio of bimolecular rate constant Ki for AChE in rganophosphate-resistant clone of Schizaphis graminum OR2 to bimolecular rate constant Ki for AChE in organophosphate-susceptible clone of Schizaphis graminum OSS
[7] = biological target: Acetylcholinesterase (Schizaphis graminum) (UniProt Q9BMJ1); assay: Resistance index, ratio of bimolecular rate constant Ki for AChE in rganophosphate-resistant clone of Schizaphis graminum OR1 to bimolecular rate constant Ki for AChE in organophosphate-susceptible clone of Schizaphis graminum OSS
Acetylcholinesterase [8] = biological target: T1, Acetylcholinesterase (Schizaphis graminum, UniProt Q9BMJ1); assay: Inhibition of AChE in organophosphate-resistant clone of Schizaphis graminum OR2 adult or last-instar nymphs homogenates assessed as bimolecular rate constant pre-incubated with compound for 2 min at 25 degC before addition of ATC and DTNB solution
Outline: (§1)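 Clones mass-reared on whole sorghum plants (hybrid NC+ 160) at 25 ± 2 °C with a 16:8 h L/D photoperiod. Greenbug AChE was preincubated with an organophosphate oxon inhibitor for 2 min at 25 °C. Residual AChE activity was then measured as a percentage of an inhibitor-free control.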

Acetylcholinesterase [9] = biological target: T1, Acetylcholinesterase; assay: Inhibition of AChE in organophosphate-resistant clone of Schizaphis graminum OR1 adult or last-instar nymphs homogenates assessed as bimolecular rate constant pre-incubated with compound for 2 min at 25 degC before addition of ATC and DTNB solution; outline: as §1
Acetylcholinesterase [10] = biological target: T1, Acetylcholinesterase; assay: Inhibition of AChE in organophosphate-susceptible clone of Schizaphis graminum OSS adult or last-instar nymphs homogenates assessed as bimolecular rate constant pre-incubated with compound for 2 min at 25 degC before addition of ATC and DTNB solution; outline: as §1

Sequence of Acetylcholinesterase (Schizaphis graminum) (Q9BMJ1 as listed by the source): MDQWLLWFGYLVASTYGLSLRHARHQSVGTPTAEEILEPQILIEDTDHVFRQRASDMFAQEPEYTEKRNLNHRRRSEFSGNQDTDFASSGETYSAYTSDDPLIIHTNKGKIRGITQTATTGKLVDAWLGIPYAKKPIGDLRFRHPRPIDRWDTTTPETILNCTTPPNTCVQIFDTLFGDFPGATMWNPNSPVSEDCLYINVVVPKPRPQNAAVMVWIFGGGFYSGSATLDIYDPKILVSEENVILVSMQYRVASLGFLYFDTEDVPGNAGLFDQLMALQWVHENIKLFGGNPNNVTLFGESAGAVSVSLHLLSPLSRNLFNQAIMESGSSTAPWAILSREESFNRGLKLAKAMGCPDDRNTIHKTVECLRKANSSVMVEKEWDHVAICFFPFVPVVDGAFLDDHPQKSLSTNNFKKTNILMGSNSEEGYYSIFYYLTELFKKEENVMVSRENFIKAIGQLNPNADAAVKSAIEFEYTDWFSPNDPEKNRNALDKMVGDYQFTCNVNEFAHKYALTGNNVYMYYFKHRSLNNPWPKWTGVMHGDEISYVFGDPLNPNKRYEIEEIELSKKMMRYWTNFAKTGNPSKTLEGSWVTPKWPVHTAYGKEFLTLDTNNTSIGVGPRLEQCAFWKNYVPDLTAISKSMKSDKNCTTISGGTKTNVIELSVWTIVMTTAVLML
T1 sequence (Q9BMJ1 whole entry): as the sequence (Q9BMJ1 as listed by the source) above

| SMILES | RatioLC50 (Schizaphis graminum [1]) | RatioLC50 (Schizaphis graminum [2]) | LC50 (Schizaphis graminum [3]) | LC50 (Schizaphis graminum [4]) | LC50 (Schizaphis graminum [5]) | Ratio [6] | Ratio [7] | Ki (Acetylcholinesterase [8]) | Ki (Acetylcholinesterase [9]) | Ki (Acetylcholinesterase [10]) |
| --- | --- | --- | --- | --- | --- | --- | --- | --- | --- | --- |
| CCOP(=S)(OCC)Oc1nc(Cl)c(Cl)cc1Cl [CHLORPYRIFOS] | 53.8 | 10.6 | 1.96 µg/mL (≈ 5.59 µM) | 0.39 µg/mL (≈ 1.11 µM) | 0.036 µg/mL (≈ 0.103 µM) | – | – | – | – | – |
| COP(=O)(OC)Oc1ccc([N+](=O)[O-])cc1 [DIMETHYL 4-NITROPHENYL PHOSPHATE] | – | – | – | – | – | 2.2 | 2.1 | 0.0217 M⁻¹ s⁻¹ | 0.0225 M⁻¹ s⁻¹ | 0.0483 M⁻¹ s⁻¹ |
| CCOP(=S)(OCC)SCCSCC [DISULFOTON] | 93.7 | 39.6 | 15.1 µg/mL (≈ 55 µM) | 6.37 µg/mL (≈ 23.2 µM) | 0.16 µg/mL (≈ 0.583 µM) | – | – | – | – | – |
| COP(=S)(OC)Oc1ccc([N+](=O)[O-])cc1 [METHYL PARATHIONE] | 41.3 | 11.1 | 1.27 µg/mL (≈ 4.83 µM) | 0.34 µg/mL (≈ 1.29 µM) | 0.031 µg/mL (≈ 0.118 µM) | – | – | – | – | – |
| CNC(=O)CSP(=O)(OC)OC [Omethoate] | 30.6 | 38.9 | 6.28 µg/mL (≈ 29.5 µM) | 8.01 µg/mL (≈ 37.6 µM) | 0.21 µg/mL (≈ 0.985 µM) | 3.5 | 3.8 | 0.0222 M⁻¹ s⁻¹ | 0.0207 M⁻¹ s⁻¹ | 0.077 M⁻¹ s⁻¹ |
| CCOP(=O)(OCC)Oc1ccc([N+](=O)[O-])cc1 [PARAOXON] | – | – | – | – | – | 2 | 1.8 | 0.012 M⁻¹ s⁻¹ | 0.0135 M⁻¹ s⁻¹ | 0.0237 M⁻¹ s⁻¹ |
| CCOP(=S)(OCC)Oc1ccc([N+](=O)[O-])cc1 [PARATHION] | 326.9 | 40.8 | 64.8 µg/mL (≈ 222 µM) | 8.07 µg/mL (≈ 27.7 µM) | 0.2 µg/mL (≈ 0.687 µM) | – | – | – | – | – |
| CCOP(=O)(OCC)SCCSCC [demeton S] | – | – | – | – | – | 1.3 | 1.3 | 0.0447 M⁻¹ s⁻¹ | 0.0437 M⁻¹ s⁻¹ | 0.0575 M⁻¹ s⁻¹ |
| CCSCCSP(=O)(OC)OC [demeton-S-methyl] | – | – | – | – | – | – | – | 0.0725 M⁻¹ s⁻¹ | 0.0685 M⁻¹ s⁻¹ | 0.101 M⁻¹ s⁻¹ |
